Assay outcomes deposited in PubChem by several laboratories.
NR2E3 ag-1: activates human photoreceptor nuclear receptor NR2E3; hit rate 0.12% among 320,000; inhibition of corepressor binding, % at 4.78 µM; GST-NR2E3/biotin-RetCOR TR-FRET, 1536-well; Q9Y5X4;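 active means percent inhibition above the cutoff of mean plus 3 SD of all tested compounds, set per screening campaign, cut at about 20% in these data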
Target sequence (Q9Y5X4 whole entry, looked up): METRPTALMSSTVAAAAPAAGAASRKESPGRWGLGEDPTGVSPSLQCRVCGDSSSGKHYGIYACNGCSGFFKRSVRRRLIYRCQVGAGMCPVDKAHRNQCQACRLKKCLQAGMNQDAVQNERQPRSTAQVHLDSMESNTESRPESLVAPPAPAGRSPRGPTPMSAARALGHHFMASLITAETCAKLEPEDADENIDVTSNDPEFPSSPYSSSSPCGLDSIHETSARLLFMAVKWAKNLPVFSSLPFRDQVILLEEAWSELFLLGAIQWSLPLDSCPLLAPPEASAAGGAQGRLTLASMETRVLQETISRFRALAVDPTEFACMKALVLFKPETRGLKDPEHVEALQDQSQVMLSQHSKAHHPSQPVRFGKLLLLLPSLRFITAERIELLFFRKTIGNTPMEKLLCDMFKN
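Format: 1536-well format; test system: GST-NR2E3 and biotin-RetCOR proteins; read-out basis: percent inhibition of TR-FRET ratio; timing: 5 h incubation at 4 °C; detection: time-resolved FRET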
PKA-R2B act: activators of human PKA-R2B complex; PKA-R2B holoenzyme dissociation, Cy5-IP20 fluorescence polarization; R2B truncated from residue 108, S112A mutant; 0% DMSO only, 100% 113 µM cGMP; activation, % at 11.4 µM; P22694+P31323; hit rate 0.079% among 340,000;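 active means activation above a cutoff set at the mean over all compounds plus 3 SD, cut at about 18% in these data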;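 further: higher means more holoenzyme dissociation and a rise in polarization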
NR1D1 modulator: modulates human Rev-erb alpha binding to DNA. P20393. Rev-erbα–FITC-DNA binding, fluorescence polarization, 90 min. activity, % at 10 µM. hit rate 0.79% among 370,000;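 active means activity above about 14%, limit read from the data; passing the limit was not always enough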
PKA-R1A act: activators of PKA-R1A complex; hit rate 0.083% among 340,000; activation, % at 11.4 µM; P00514+P68181; PKA-R1A dissociation, Cy5-IP20 fluorescence polarization; scaled: DMSO 0%, 113 µM cGMP 100%;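 active means percent activation above the mean of all tested compounds plus 3 SD, cut at about 19% in these data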;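 further: higher means more PKAc released from R1A so a rise in polarization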
PG9 Ab binder: binds the HIV-1 gp120 antibody PG9 | TR-FRET gp120-PG9 antibody binding | inhibition, % at 6.7 µM | hit rate 0.43% among 360,000 | AID 624416; in the data active means inhibition above about 8.5%
NR2E3 ag-2: human photoreceptor-specific nuclear receptor agonism. hit rate 0.35% among 360,000. inhibition of corepressor binding, % at 3.98 µM. CHO-S Gal4-NCOR/VP16-NR2E3 two-hybrid, luciferase. Q9Y5X4;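 active means inhibition above the mean of all tested compounds plus 3 SD, cut at about 70% in these data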;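 further: higher means lower luciferase signal from less NR2E3 corepressor binding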
NR2E3 ag conf: confirmation of human NR2E3 agonists | shares compounds with NR2E3 ag-2 | hit rate 51% among 2,300 | CHO-S mammalian two-hybrid NR2E3-NCOR, luciferase luminescence | inhibition, % at 3.98 µM;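 active means average inhibition above a cutoff equal to the mean inhibition of all tested compounds plus one SD, cut at about 70% in these data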
GAL4-VP16 luc: reduces GAL4-VP16 reporter signal in NR2E3 counterscreen | shares compounds with NR2E3 ag-2 | CHO-S GAL4-VP16 luciferase reporter, luminescence | inhibition, % at 3.98 µM | hit rate 29% among 2,300 | AID 624379;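 active means mean inhibition above a cutoff equal to the average over all tested compounds plus one standard deviation, cut at about 70% in these data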;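 further: luciferase from a UAS reporter driven by GAL4-VP16 transactivation; higher means less reporter light so more repression of VP16 activity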
Hits are given with their value; - = inactive; . = not tested or not shown. In the library only some 1.6% were active in any assay of this set; here they are far more common.

SMILES	NR2E3 ag-1	PKA-R2B act	NR1D1 modulator	PKA-R1A act	PG9 Ab binder	NR2E3 ag-2	NR2E3 ag conf	GAL4-VP16 luc
CC[C@@H](CCCc1ccc(OC)cc1)CCC(=O)N(c1ccccc1)c1ccccc1	.	.	-	.	.	.	.	.
CN(C)S(=O)(=O)Oc1cccc(C(=O)Nc2ccc(Cl)cc2)c1	-	-	-	-	-	-	-	-
Cn1c(Sc2nc3ccccc3n2C)nc2ccccc21	-	-	-	-	-	76	-	-
CC(C)CCNC(=O)CN(Cc1ccco1)C(=O)c1snc(C(N)=O)c1N	-	-	-	-	-	-	-	-
CC(C)C(C#CC1CC1)NCc1ccc2c(c1)OCO2 (configuration not stated)	.	.	-	.	.	.	.	.
C=CCN1[C@H](CC(C)C)COc2cccc(N3CCSCC3)c2S1(=O)=O	.	.	-	.	.	.	.	.
CCN(CC)CCCNC(=O)CSc1nc2cccnc2n1C	.	.	-	.	.	.	.	.
O=C(NC1CCCCN(Cc2ccc(OC(F)(F)F)cc2)C1=O)c1ccc(F)c(F)c1 (configuration not stated)	.	.	-	.	.	.	.	.
CCc1ccc(CN(C)C(=O)c2cc(COc3c(F)cccc3F)on2)cc1	-	-	-	-	-	-	.	.
CCOC(=O)[C@@]12CCCC=C1N(CCc1ccc(Cl)cc1)C(=O)[C@H]2CC(=O)NCC1CCCCC1	.	.	-	.	.	.	.	.
C[C@H]1[C@@H](OC(=O)NCCc2c[nH]c3ccccc23)CC[C@@]23CCCN2C(=O)CCC[C@@H]13	.	.	-	.	.	.	.	.
COc1ccc(NC(C)=O)cc1S(=O)(=O)Nc1ccc(OCc2ccccc2)cc1	-	-	-	-	-	72.6	77.5	-
COc1ccc(/C=N/N=C2\CC3CCC2(C)C3(C)C)cc1O (configuration not stated)	-	-	-	-	-	74	-	-
c1ccc2[nH]c(CSc3nnc(-c4ccncc4)o3)nc2c1	-	-	-	-	-	70	-	-
CN(Cc1cnc2nc(N)nc(N)c2n1)c1ccc(C(=O)NC(CCC(=O)O)C(=O)O)cc1C(F)(F)F (configuration not stated)	.	-	-	-	-	-	.	.
CCCCC(=O)N/N=C/c1ccc(Sc2cccc3cccnc23)o1	-	-	-	-	-	85.6	-	-
COc1ccc(S(=O)(=O)Nc2ccc(Cc3ccncc3)cc2)cc1OC	-	-	-	-	-	-	71.6	-
O=C(COc1ccccc1-c1ccccc1)NN=C1CCCC1	-	-	-	-	-	-	-	-
O=C(OCc1ccccc1)N(CCCCN(CCCNCc1ccccc1)C(=O)OCc1ccccc1)CCCNCc1ccccc1	.	-	-	-	-	-	-	-
Cc1ccc(C(=O)Sc2cccccc2=O)cc1	-	-	-	-	-	101	-	-
CN(Cc1cccc2cnccc12)C(=O)c1cc(COc2ccc(F)cc2F)on1	.	-	-	-	-	72.1	-	-
CCN(CC)S(=O)(=O)c1ccc(S(=O)(=O)Nc2c(C)nn(C)c2C)cc1	-	-	-	-	-	-	-	-
CSCCC(NC(=O)C(Cc1c[nH]c2ccccc12)NC(=O)CCNC(=O)OC(C)(C)C)C(=O)NC(CC(=O)O)C(=O)NC(Cc1ccccc1)C(N)=O (configuration not stated)	.	.	-	.	.	.	.	.
O=S(=O)(C/C(=C/CO)S(=O)(=O)c1ccccc1)c1ccccc1	-	-	-	-	-	-	-	-
O=C(C(=O)N1CCC(CNS(=O)(=O)c2ccccc2OC(F)(F)F)CC1)c1cccs1	.	.	-	.	-	.	.	.
SMILES	NR2E3 ag-1	PKA-R2B act	NR1D1 modulator	PKA-R1A act	PG9 Ab binder	NR2E3 ag-2	NR2E3 ag conf	GAL4-VP16 luc
CC(C)(C)CNC(=O)c1ccc2c(c1)S(=O)(=O)c1cc(Cl)ccc1C2=O	-	-	-	-	-	-	.	.
C[C@@H]1CC2C3C[C@H](F)C4=CC(=O)C=C[C@]4(C)[C@@]3(F)[C@@H](O)C[C@]2(C)[C@@]1(O)C(=O)COC(=O)C(C)(C)C (some centres not stated)	.	.	-	.	.	.	.	.
COc1ccc(-c2ccc(-c3nnn(CC(C)=O)n3)cc2)cc1	-	-	-	-	-	-	.	.
Cc1ccc(NC(=O)C2CCN(S(=O)(=O)c3ccc4c(c3)NC(=O)C(C)S4)CC2)cc1Cl (configuration not stated)	-	-	-	-	-	105	98	85
CC(C)Cn1c(N)c(C(=O)COC(=O)/C=C/c2ccccc2)c(=O)n(C)c1=O	-	-	-	-	-	74	-	-
COc1ccc(NC(=O)c2cc(-c3cc(OC)c(OC)c(OC)c3)nc3ccccc23)cc1OC	-	-	-	-	-	-	.	.
CC(=O)Nc1ccc(S(=O)(=O)NCCSCc2ccccc2Cl)cc1	-	-	-	-	-	71.0	82.1	-
Cc1csc(NC(=O)c2ccc(Cn3nc(C)c(Br)c3C)o2)n1	-	-	-	-	-	78	73	-
O=C(NCCc1c[nH]c2ccccc12)OCc1cn(Cc2ccc(F)cc2F)nn1	.	.	-	.	.	.	.	.
CC1Cc2ccccc2N1C(=O)CN1CCC(n2nnc3cc(C(F)(F)F)ccc32)CC1 (configuration not stated)	-	-	-	-	-	-	-	-
CC(=O)N1c2ccc(S(=O)(=O)N3CCC(C(=O)N4CCN(c5ccc(Cl)cc5)CC4)CC3)cc2CC1C (configuration not stated)	-	-	-	-	-	-	77	-
COc1ccc(NC(=O)c2ccccc2)cc1NS(=O)(=O)c1ccc(F)cc1	-	-	-	-	-	-	.	.
COc1ccc(NC(=O)Nc2ccc(Cc3ccncc3)cc2)c(OC)c1	-	-	-	-	-	-	-	-
CCc1ccc(NS(=O)(=O)c2ccc(OC)c3ncccc23)cc1	-	-	-	-	-	-	.	.
S=c1[nH]cnc2scc(-c3ccc(Br)cc3)c12	-	-	-	-	-	81	-	-
COC(=O)C1=C(C)N(C)C(=NCC2CC2)NC1c1cccc(C(F)(F)F)c1 (configuration not stated)	.	.	-	.	-	.	.	.
O=C(O)CCN1C(=O)/C(=C/c2ccc(F)cc2F)SC1=S	.	.	-	.	.	.	.	.
COc1ccc(N)c2c1C(=O)c1ccccc1C2=O	-	-	-	-	-	-	.	.
O=[N+]([O-])c1ccc2c(c1)ncn2-c1ccccc1	-	-	-	-	-	-	.	.
COc1cccc(CNC(=O)Cn2c(-c3ccccc3)cc(C(C)=O)c2C)c1	.	.	-	.	.	.	.	.
CCCNC(=O)c1ccc(N2CCC3(CC2)CC(c2cccc(Br)c2)=NO3)c([N+](=O)[O-])c1	-	-	-	-	-	-	73.7	-
